According to ChEMBL document CHEMBL3120104, “Discovery of the first C-nucleoside HCV polymerase inhibitor (GS-6620) with demonstrated antiviral response in HCV infected patients” (J Med Chem, 2014):

Columns and labels:
[1] = molecular target: DNA-directed RNA polymerase, mitochondrial (Homo sapiens) (UniProt O00411); assay: Inhibition of mitochondrial RNA polymerase (unknown origin) assessed as inhibition of single nucleotide incorporation; settings: concentration not given here
Procedure, shortened: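 Reactions started with 500 μM (final) natural NTP or NTP analog. Time-point aliquots were quenched in EDTA/formamide, heated to 65 °C, resolved on 20% polyacrylamide/8 M urea gels, and product formation quantified by phosphorimaging.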

[2] = test system: Rattus norvegicus; assay: Toxicity in Sprague-Dawley rat assessed as death at 20 to 40 mg/kg, po qd for 7 days; format: organism-based; design: dose 20-40 mg/kg, route oral; settings: in vivo, 168 h
[3] = Toxicity in po dosed Sprague-Dawley rat assessed as necrosis in organs administered qd for 7 days; format: organism-based; settings: in vivo
[4] = Inhibition of HCV genotype 1b recombinant NS5B RNA dependent RNA polymerase using sshRNA as substrate incubated for 5 mins prior to compound addition measured after 90 mins in presence of [33P]GTP
[5] = test system: Hepatitis C virus; assay: Antiviral activity against HCV genotype 1b infected in human HuH7 cells assessed as inhibition of viral replication after 3 days by luminescence assay; format: functional, organism-based, Hepacivirus hominis; settings: Huh-7, 72 h
Procedure, shortened: (§1)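 Multiplex replicon assay carrying a renilla luciferase reporter, with stable GT1b, 1a and 2a replicons and chimeric 2b, 3a, 4a, 5a and 6a replicons. 2000 replicon cells/well in medium without Geneticin. Ten-step 1:3 serial dilutions, four replicates, 0.44% DMSO final. Incubated 3 days at 37 °C, 5% CO₂. Luminescence normalised to DMSO wells and to protease-inhibitor (ITMN-191) wells. EC50 from a four-parameter Hill fit.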

[6] = test system: Hepatitis C virus; assay: Antiviral activity against HCV genotype 2a; format: functional, organism-based, Hepacivirus hominis; settings: pooled result: one value given for 8 cell lines, strains, targets or settings; procedure, shortened: as §1
[7] = test system: Hepatitis C virus; assay: Antiviral activity against HCV genotype 1 infected in human patient assessed as viral load reduction at 900 mg administered as tablet formulation bid for 5 days relative to baseline control; format: functional, Hepacivirus hominis
Procedure, shortened: (§2)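 Randomized, double-blind, placebo-controlled, multiple-dose, dose-escalation trial in treatment-naive patients chronically infected with HCV genotype 1. Cohorts had eight active and two placebo subjects. Doses ran from 50 mg once daily to 900 mg BID, fed or fasted, for 5 days. Read-out was median viral load change (log10 IU/mL) from baseline.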

[8] = test system: Homo sapiens; assay: Toxicity in human patient infected with HCV genotype 1 administered twice a day for 5 days; format: organism-based; settings: in vivo, 120 h
Procedure, shortened: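 Randomized, double-blind, placebo-controlled multiple-dose escalation in treatment-naive patients chronically infected with HCV genotype 1. Nine cohorts (8 active, 2 placebo each) received 50 mg once daily up to 900 mg BID, fed or fasted, for 5 days. Safety, tolerability and viral load were assessed.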

[9] = test system: Hepatitis C virus; assay: Antiviral activity against HCV genotype 1 infected in human patient assessed as viral load reduction at 450 mg administered as solution bid relative to baseline control; format: functional, Hepacivirus hominis; procedure, shortened: as §2
[10] = Metabolic stability in serum (unknown origin); format: ADME
[11] = test system: Hepatitis C virus; assay: Antiviral activity against HCV genotype 1 infected in human patient assessed as viral load reduction at 900 mg, bid relative to placebo; format: functional, Hepacivirus hominis
[12] = Cytotoxicity against human HuH7 cells after 3 days by fluorescence assay; format: cell-based; settings: Huh-7 cells
Procedure, shortened: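 Huh-7 HCV replicon cells were seeded at 2000 cells/well in medium without Geneticin. Compounds were added as ten-point 1:3 DMSO dilutions in quadruplicate (final DMSO 0.44%), with […] as the 100% cytotoxicity control. After 3 days at 37 °C, cells were washed and given 400 nM calcein AM for 30 min at RT, and fluorescence read at ex 490/em 520 nm. Signal was normalized to DMSO and puromycin wells, and CC50 taken from a four-parameter Hill fit.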

[13] = test system: Syrian golden hamster; assay: Cmax in golden syrian hamster assessed as liver triphosphate level at 1 mg/kg, iv by LC/MS/MS analysis; format: ADME, organism-based, Mesocricetus auratus; design: dose 1 mg/kg, route intravenous; settings: in vivo
Procedure, shortened: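 Golden Syrian hamsters in groups of 12, dosed iv at 1 mg-equiv/kg in EtOH/PEG400/water adjusted to pH 4 with HCl (0.5 mg-equiv/mL). Liver homogenised in ice-cold 70% MeOH with 0.1% KOH, 67 mM EDTA and 0.25 μM Cl-ATP internal standard, then centrifuged, dried and reconstituted. Triphosphate measured by LC/MS/MS; endogenous ATP checked for sample stability.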

[14] = Oral absorption in beagle dog at 5 mg/kg, po by LC/MS/MS analysis; format: ADME, organism-based, Canis lupus familiaris; design: dose 5 mg/kg, route oral; settings: in vivo
Procedure, shortened: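 Naive male beagle dogs were dosed once, orally at 5 mg/kg in EtOH/PEG 400/50 mM citrate buffer pH 4 (5/40/55), or intravenously at 0.5 mg/kg for reference. Plasma was sampled over 24 h and processed by acetonitrile precipitation. Bioavailability %F = AUC_po × Dose_iv / (AUC_iv × Dose_po).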

[15] = Toxicity in rat after 7 days; format: organism-based; settings: in vivo
Procedure, shortened: (§3)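 Nonclinical 7-day toxicology study with daily dosing up to 300 mg/(kg day) in rats and up to 75 mg/(kg day) in dogs; NOAEL set from test-article related findings.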

[16] = Lipophilicity, log D of the compound by HPLC/UV method; format: physicochemical
Procedure, shortened: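 A 10 mM DMSO stock was diluted 1:100 into 1:1 acetonitrile/water, shaken 30 min, and analysed by HPLC/UV on a C18 column with 20 mM ammonium acetate/acetonitrile mobile phase.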

[17] = test system: Hepatitis C virus; assay: Selectivity ratio of EC50 for HCV harboring NS5B RNA dependent RNA polymerase S282T mutant to EC50 for wild-type HCV; format: functional, Hepacivirus hominis
[18] = Toxicity in dog after 7 days; format: organism-based, Canis lupus familiaris; settings: in vivo; procedure, shortened: as §3
[19] = test system: Syrian golden hamster; assay: Cmax in golden syrian hamster assessed as liver triphosphate level at 5 mg/kg, po by LC/MS/MS analysis; format: ADME, organism-based, Mesocricetus auratus; design: dose 5 mg/kg, route oral; settings: in vivo
Procedure, shortened: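 Groups of 12 Golden Syrian hamsters were dosed orally at 5 mg-equiv/kg. Vehicle was EtOH/PEG400/water buffered with 50 mM pH 4 citrate at 2.5 mg-equiv/mL. Liver was homogenized in four volumes of ice-cold 0.1% KOH/67 mM EDTA in 70% MeOH containing 0.25 μM Cl-ATP, then centrifuged, dried and reconstituted in 1 mM ammonium phosphate pH 7.0. Triphosphate was measured by LC/MS/MS, with endogenous ATP checked for sample stability.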

[20] = Efflux ratio of apparent permeability across human Caco2 cells at 100 uM; format: ADME, cell-based; settings: Caco-2
Procedure, shortened: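 Caco-2 monolayers grown to confluence for at least 21 days; membrane integrity checked by TEER after equilibration in transport buffer. Compound added to apical or basolateral side (duplicate wells) to give forward and reverse permeability. Receiver samples taken at 1 and 2 h, acetonitrile-precipitated, and quantified by LC/MS/MS. Papp calculated from receiver slope, volume and monolayer area. Recovery also measured.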

Sequence of DNA-directed RNA polymerase, mitochondrial (Homo sapiens) (O00411 whole entry): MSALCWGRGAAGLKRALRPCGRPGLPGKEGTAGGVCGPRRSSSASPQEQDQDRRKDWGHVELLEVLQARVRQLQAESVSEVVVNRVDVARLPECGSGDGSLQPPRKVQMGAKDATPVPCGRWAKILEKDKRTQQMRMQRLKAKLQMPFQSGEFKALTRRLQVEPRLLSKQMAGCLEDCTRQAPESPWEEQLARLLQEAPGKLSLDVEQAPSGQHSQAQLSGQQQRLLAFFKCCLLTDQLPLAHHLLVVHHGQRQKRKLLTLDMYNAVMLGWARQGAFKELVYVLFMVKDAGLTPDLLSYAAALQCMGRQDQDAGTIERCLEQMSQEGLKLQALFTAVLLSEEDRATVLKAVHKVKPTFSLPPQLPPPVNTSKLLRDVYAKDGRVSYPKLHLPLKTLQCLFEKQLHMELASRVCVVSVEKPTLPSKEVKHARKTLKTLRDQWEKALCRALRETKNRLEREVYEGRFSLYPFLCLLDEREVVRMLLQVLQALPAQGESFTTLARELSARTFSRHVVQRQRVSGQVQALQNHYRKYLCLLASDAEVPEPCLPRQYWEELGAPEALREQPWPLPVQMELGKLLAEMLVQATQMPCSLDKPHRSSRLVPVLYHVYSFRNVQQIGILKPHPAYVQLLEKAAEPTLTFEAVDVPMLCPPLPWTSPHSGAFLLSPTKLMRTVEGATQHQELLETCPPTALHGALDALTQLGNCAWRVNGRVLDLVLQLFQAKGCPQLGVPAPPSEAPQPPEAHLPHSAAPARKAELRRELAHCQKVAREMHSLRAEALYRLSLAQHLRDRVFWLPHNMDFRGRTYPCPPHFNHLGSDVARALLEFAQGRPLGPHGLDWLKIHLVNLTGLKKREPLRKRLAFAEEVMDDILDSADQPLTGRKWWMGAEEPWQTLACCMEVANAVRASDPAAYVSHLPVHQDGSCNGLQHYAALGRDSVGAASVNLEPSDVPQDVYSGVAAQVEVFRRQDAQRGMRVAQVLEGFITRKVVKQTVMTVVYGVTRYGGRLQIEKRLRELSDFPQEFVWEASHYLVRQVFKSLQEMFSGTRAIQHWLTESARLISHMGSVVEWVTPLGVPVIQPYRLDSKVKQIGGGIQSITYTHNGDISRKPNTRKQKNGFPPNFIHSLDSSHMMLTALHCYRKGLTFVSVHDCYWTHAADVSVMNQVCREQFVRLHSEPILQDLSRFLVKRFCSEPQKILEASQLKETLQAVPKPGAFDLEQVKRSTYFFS

With `C[C@@]1(O)[C@H](O)[C@@H](CO)O[C@H]1c1ccc2c(N)ncnn12` the inhibition [1] was 21%, the Activity [2] was “Toxic” and the NOAEL at 168 h [3] was less than 5 mg/kg/day.
In the case of `C[C@@]1(c2ccc3c(N)ncnn23)O[C@H](CO)[C@@H](O)[C@@]1(C)O`, the inhibition [1] is reported as 0.08%, the IC50 [4] is reported as 55 µM and the EC50 [5] is reported as greater than 89 µM.
`CC(C)OC(=O)[C@H](C)N[P@](=O)(OC[C@H]1O[C@@](C#N)(c2ccc3c(N)ncnn23)[C@](C)(O)[C@@H]1OC(=O)C(C)C)Oc1ccccc1` [GS-6620] showed an EC50 [6] of 0.068 µM, an Activity [7] of 1.73 log10IU/ml and an MTD [8] of 900 mg. For the same compound, the Activity [9] was 1.63 log10IU/ml, the Stability [10] was “Stable” and the Activity [11] was 1.14 log10IU/ml.
`CC(C)OC(=O)[C@H](C)NP(=O)(OC[C@H]1O[C@@](C#N)(c2ccc3c(N)ncnn23)[C@](C)(O)[C@@H]1OC(=O)C(C)C)Oc1ccccc1` (stereo partly drawn) showed a CC50 at 72 h [12] of 47 µM, a Cmax [13] of 4.5 µM and a Fa [14] of 88%. For the same compound, the NOAEL at 168 h [15] was greater than 300 mg/kg/day, the logD [16] was 2.9 and the “Ratio EC50” value [17] was greater than 95. For the same compound, the Stability [10] was “Stable”, the NOAEL at 168 h [18] was greater than 75 mg/kg/day and the EC50 [5] was 0.61 µM. It also gave a Cmax [19] of 3.67 µM and an efflux ratio at 100 µM [20] of less than 2.
